For experiment [1], the system named is A549. Kind of experiment: Selectivity ratio of EC50 for human A549 cells in presence of 70% human serum albumin to EC50 for human A549 cells in absence of 70% human serum albumin. Format: functional.
Experiment [2] deals with A549. The experiment can be described thus: Antiproliferative activity against human A549 cells after 6 to 7 days by celltiter-glo luminescence assay in absence of 70% human serum albumin. Format: functional, cell-based. For orientation: Cellular ATP, detected with luciferase, serves as a proxy for viable cell number.
The target of another experiment is Aurora kinase B (Homo sapiens, UniProt Q96GD4). The experiment can be described thus: Inhibition of human Aurora B by in vitro inhibition assay.
The next experiment addresses T1, Aurora kinase A (Homo sapiens, UniProt O14965).
T1 sequence (O14965 whole entry): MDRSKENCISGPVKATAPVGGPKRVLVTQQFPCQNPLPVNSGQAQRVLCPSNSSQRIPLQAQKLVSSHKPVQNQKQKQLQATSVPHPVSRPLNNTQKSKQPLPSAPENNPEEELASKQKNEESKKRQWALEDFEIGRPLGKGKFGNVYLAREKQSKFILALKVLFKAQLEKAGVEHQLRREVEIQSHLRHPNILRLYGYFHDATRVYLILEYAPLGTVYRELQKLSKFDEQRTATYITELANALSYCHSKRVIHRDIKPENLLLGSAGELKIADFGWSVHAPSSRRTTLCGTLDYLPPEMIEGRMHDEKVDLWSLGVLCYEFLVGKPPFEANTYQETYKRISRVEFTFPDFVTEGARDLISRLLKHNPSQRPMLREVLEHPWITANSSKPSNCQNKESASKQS
The experiment can be described thus: Inhibition of human Aurora A.

The species entered for the next experiment is Homo sapiens. Kind of experiment: Selectivity ratio of IC50 for human Aurora A to IC50 for human Aurora B.
For another experiment, the target named is T2, Aurora kinase C (Homo sapiens, UniProt Q9UQB9).
T2 sequence (Q9UQB9 whole entry): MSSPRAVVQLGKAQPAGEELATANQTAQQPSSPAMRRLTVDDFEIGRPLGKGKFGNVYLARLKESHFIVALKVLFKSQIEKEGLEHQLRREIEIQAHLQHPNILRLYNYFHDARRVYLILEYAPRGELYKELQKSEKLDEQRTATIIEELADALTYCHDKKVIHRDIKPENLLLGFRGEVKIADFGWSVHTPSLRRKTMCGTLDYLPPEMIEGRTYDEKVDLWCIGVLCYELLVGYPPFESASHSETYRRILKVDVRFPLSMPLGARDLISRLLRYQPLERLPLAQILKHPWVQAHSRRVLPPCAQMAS
The experiment can be described thus: Competitive inhibition of Aurora C ATP binding site.

Experiment [3] is described as follows: Inhibition of ROCK. The essentials:
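Part of a 328 human protein and lipid kinase selectivity panel run as in vitro activity or binding assays.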

Experiment [4] concerns the target Hepatocyte growth factor receptor (Homo sapiens, UniProt P08581). Kind of experiment: Inhibition of MET.
In experiment [5] the target is Tyrosine-protein kinase Lck (Homo sapiens) (UniProt P06239). The experiment can be described thus: Inhibition of LCK.

Activity calls are given as the source filed them. No cut-off for these calls is given here. A value given as a limit tells only on which side of the number the result lay.

Chain of Aurora kinase B (Q96GD4 whole entry): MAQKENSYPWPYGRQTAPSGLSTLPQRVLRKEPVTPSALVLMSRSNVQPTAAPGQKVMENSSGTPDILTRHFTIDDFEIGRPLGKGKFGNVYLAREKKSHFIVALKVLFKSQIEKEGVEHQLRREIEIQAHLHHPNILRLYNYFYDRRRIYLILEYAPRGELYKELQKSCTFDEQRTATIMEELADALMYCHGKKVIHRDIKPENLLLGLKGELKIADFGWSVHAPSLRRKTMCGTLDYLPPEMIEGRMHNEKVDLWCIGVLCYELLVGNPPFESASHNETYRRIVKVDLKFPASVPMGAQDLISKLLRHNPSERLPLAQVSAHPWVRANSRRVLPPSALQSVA
Chain of Hepatocyte growth factor receptor (P08581 whole entry): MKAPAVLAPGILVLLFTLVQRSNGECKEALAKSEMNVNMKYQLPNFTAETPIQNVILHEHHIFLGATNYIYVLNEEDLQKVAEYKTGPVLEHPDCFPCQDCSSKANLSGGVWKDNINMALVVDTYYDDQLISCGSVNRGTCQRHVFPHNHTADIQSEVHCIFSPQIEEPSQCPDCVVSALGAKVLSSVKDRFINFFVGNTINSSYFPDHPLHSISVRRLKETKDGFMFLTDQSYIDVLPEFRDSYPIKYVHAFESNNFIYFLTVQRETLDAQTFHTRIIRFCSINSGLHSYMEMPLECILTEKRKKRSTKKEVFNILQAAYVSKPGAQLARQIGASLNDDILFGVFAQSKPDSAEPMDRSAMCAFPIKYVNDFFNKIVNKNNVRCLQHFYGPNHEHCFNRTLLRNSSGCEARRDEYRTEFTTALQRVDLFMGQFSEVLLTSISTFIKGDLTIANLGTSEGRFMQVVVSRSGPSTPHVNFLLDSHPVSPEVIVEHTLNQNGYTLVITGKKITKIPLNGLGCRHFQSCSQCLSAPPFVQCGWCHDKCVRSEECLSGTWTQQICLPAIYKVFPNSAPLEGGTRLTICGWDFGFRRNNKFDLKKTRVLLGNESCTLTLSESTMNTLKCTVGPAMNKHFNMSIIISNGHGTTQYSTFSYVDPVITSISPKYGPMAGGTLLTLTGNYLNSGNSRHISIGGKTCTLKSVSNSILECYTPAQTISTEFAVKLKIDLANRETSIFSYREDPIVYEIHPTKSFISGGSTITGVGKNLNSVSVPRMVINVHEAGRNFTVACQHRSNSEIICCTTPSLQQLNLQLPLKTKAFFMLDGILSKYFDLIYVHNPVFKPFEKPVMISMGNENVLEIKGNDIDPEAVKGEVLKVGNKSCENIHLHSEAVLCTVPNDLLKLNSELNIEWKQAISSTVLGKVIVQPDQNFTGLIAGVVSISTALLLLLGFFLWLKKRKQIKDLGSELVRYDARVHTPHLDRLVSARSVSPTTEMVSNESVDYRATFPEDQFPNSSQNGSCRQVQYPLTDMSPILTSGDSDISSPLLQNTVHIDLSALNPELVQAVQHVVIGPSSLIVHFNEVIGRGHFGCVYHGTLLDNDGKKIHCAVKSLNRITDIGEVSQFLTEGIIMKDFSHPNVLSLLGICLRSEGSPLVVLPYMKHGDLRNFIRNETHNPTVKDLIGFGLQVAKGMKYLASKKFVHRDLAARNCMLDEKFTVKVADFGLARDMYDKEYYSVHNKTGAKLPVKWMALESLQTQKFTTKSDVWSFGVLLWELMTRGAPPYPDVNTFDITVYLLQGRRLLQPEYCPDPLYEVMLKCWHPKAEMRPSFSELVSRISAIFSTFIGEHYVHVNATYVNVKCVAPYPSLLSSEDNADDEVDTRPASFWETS
Chain of Tyrosine-protein kinase Lck (Homo sapiens) (P06239 2-509 limits assumed): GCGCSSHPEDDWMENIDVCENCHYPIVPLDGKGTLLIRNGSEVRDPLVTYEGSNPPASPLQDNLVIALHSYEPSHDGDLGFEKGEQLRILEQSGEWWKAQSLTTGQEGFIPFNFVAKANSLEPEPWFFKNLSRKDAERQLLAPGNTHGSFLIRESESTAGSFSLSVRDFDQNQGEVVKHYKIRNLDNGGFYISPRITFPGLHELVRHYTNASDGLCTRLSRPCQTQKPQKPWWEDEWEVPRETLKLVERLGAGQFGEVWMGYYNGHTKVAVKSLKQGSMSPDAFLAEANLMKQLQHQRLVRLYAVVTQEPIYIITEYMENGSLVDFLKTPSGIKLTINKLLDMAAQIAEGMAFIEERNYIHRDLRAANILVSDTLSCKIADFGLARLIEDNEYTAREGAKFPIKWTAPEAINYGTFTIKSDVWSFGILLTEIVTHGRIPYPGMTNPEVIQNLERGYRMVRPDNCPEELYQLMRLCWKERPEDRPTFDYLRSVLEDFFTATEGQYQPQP

Usually EC50 stands for the midpoint of the concentration-response curve. Low values mean a more potent agent, high ones a less potent agent. A word on the IC50: it is the concentration at which inhibition is half-maximal. A high value points to weaker potency in that assay. As to `CCn1cc(-c2ccnc3[nH]c(CNCCN4CCOCC4)cc23)c(-c2ccc(NC(=O)Nc3ccccc3)cc2)n1`, the “Ratio EC50” value in the experiment with A549 [1] is 10. This molecule also returned an EC50 in the experiment on A549 [2] of 2860 nM. In addition, the IC50 against Aurora kinase B is 22 nM; against Aurora kinase A it was 2440 nM.

Take `CCn1cc(-c2ccnc3[nH]c(-c4ccc(NC(C)=O)cc4)cc23)c(-c2ccc(NC(=O)Nc3ccccc3)cc2)n1`: the “Ratio EC50” value with A549 [1] was found to be 10. In the experiment with A549 [2], this molecule displayed an EC50 of 110 nM. Besides, the concentration for half-maximal inhibition (IC50) on Aurora kinase B is 44 nM; at Aurora kinase A, 62 nM.

Turning to `CCn1cc(-c2ccnc3[nH]c(-c4cccc(CN5CCCC5)c4)cc23)c(-c2ccc(NC(=O)Nc3ccccc3)cc2)n1`, the “Ratio EC50” value in the experiment on A549 [1] came to 10. This molecule also returned a 50% effective concentration (EC50) with A549 [2] of 12 nM. Further, the results for the half-maximal inhibitory concentration (IC50) against Aurora kinase B and against Aurora kinase A were 11 nM and 22 nM, respectively.

As for `CCn1cc(-c2ccnc3[nH]c(-c4ccc(CN(C)C)cc4)cc23)c(-c2ccc(NC(=O)Nc3ccccc3)cc2)n1`, the “Ratio EC50” value with A549 [1] was 10. A half-maximal effect in the experiment with A549 [2] (EC50) was put at 8 nM. For the same molecule, the values for the IC50 on Aurora kinase B and against Aurora kinase A were 23 nM and 45 nM, respectively.

As for `CCn1cc(-c2ccnc3[nH]c(-c4ccc(CN(C)C)cc4C)cc23)c(-c2ccc(NC(=O)Nc3ccccc3)cc2)n1`, in the experiment on A549 [1], the “Ratio EC50” value came to 10. In addition, in the experiment with A549 [2], the EC50 was found to be 16 nM. The half-maximal inhibitory concentration (IC50) against Aurora kinase B was found to be 26 nM; against Aurora kinase A it was 42 nM.

`CCn1cc(-c2ccnc3[nH]c(-c4ccc(CN(C)C)cc4)cc23)c(-c2ccc(NC(=O)N(C)C)cc2)n1`: the Ratio IC50 in the experiment filed under Homo sapiens came out at 156. Besides, in the experiment on A549 [2], the EC50 is 6 nM. The results for the concentration for half-maximal inhibition (IC50) at Aurora kinase B and on Aurora kinase A were 3.6 nM and 514 nM, respectively.

For the molecule `CCn1cc(-c2ccnc3[nH]c(CNCCO)cc23)c(-c2ccc(NC(=O)Nc3ccccc3)cc2)n1`, the “Ratio EC50” value with A549 [1] came to 10. In addition, the EC50 in the experiment with A549 [2] was 18600 nM. The values for the IC50 on Aurora kinase B and on Aurora kinase A were 46 nM and 2820 nM, respectively.

Take `CCn1cc(-c2ccnc3[nH]c(-c4ccc(CN5CCOCC5)cc4)cc23)c(-c2ccc(NC(=O)Nc3ccccc3)cc2)n1`: in the experiment on A549 [1], the “Ratio EC50” value is given as 10. Besides, the midpoint of the response in the experiment on A549 [2], the EC50, lay at 17 nM. The IC50 came out at 66 nM against Aurora kinase B and 59 nM at Aurora kinase A.

Regarding `CCn1cc(-c2ccnc3[nH]c(C(=O)NCCN4CCOCC4)cc23)c(-c2ccc(NC(=O)Nc3ccccc3)cc2)n1`, the “Ratio EC50” value in the experiment with A549 [1] is recorded as 10. This molecule yielded an EC50 in the experiment on A549 [2] of 200 nM. The IC50 against Aurora kinase B amounted to 5 nM; against Aurora kinase A it was 197 nM.

For `CCNC(=O)Nc1ccc(-c2nn(CC)cc2-c2ccnc3[nH]c(-c4cccc(CN(C)C)c4)cc23)cc1`, in the experiment filed under Homo sapiens, the Ratio IC50 was determined as 42. Also, in the experiment on A549 [2], the EC50 came out at 12 nM. The concentration for half-maximal inhibition (IC50) against Aurora kinase B amounted to 3 nM; against Aurora kinase A, 128 nM.

Consider `CCn1cc(-c2ccnc3[nH]c(-c4cccc(CN5CCOCC5)c4)cc23)c(-c2ccc(NC(=O)Nc3ccccc3)cc2)n1`, for which the “Ratio EC50” value with A549 [1] turned out to be 10. Moreover, the midpoint of the response in the experiment on A549 [2], the EC50, lay at 30 nM. Further, the IC50 against Aurora kinase B came to 57 nM; at Aurora kinase A, 94 nM.

`CCN(CCCOc1ccc2c(Nc3cc(CC(=O)Nc4cccc(F)c4)n[nH]3)ncnc2c1)CCOP(=O)(O)O` [BARASERTIB] registered an IC50 at Aurora kinase C of 17 nM.

On to `CCn1cc(-c2ccnc3[nH]c(-c4cc(CN(C)C)ccc4C)cc23)c(-c2ccc(NC(=O)Nc3ccccc3)cc2)n1`, for which the “Ratio EC50” value with A549 [1] is 10. In addition, a half-maximal effect in the experiment on A549 [2] (EC50) was put at 174 nM. Further, the IC50 turned out to be 60 nM on Aurora kinase B and 113 nM against Aurora kinase A.

In the case of `CCn1cc(-c2ccnc3[nH]c(-c4cccc(CN(C)C)c4)cc23)c(-c2ccc(NC(=O)Nc3ccccc3)cc2)n1`, the “Ratio EC50” value in the experiment on A549 [1] is listed as 10. The inhibition result in [3], in experiment [4] and in experiment [5] was “Active” throughout. In the experiment filed under Homo sapiens, the Ratio IC50 was found to be 3. A half-maximal response with A549 [2] (EC50) required 14 nM. The IC50 is 20 nM against Aurora kinase B and 53 nM at Aurora kinase A.

In the experiment with A549 [2], `O=C(Nc1ccccc1)Nc1ccc(-c2nn(CC(=O)N3CCOCC3)cc2-c2ccnc3[nH]ccc23)cc1` yielded an EC50 above 20000 nM. Also, the values for the IC50 on Aurora kinase B and at Aurora kinase A were 85 nM and 6810 nM, respectively.

Take `CCn1cc(-c2ccnc3[nH]c(-c4cccc(NC(C)=O)c4)cc23)c(-c2ccc(NC(=O)Nc3ccccc3)cc2)n1`: the “Ratio EC50” value with A549 [1] was 10. In the experiment with A549 [2], this molecule registered an EC50 of 156 nM. The IC50 on Aurora kinase B is 44 nM; on Aurora kinase A it was 126 nM.

For the molecule `CCn1cc(-c2ccnc3[nH]c(C(=O)NCCCN4CCN(C)CC4)cc23)c(-c2ccc(NC(=O)Nc3ccccc3)cc2)n1`, in the experiment on A549 [1], the “Ratio EC50” value is given as 10. This molecule also registered a 50% effective concentration (EC50) with A549 [2] of 638 nM. Besides, the values for the IC50 against Aurora kinase B and against Aurora kinase A were 8 nM and 228 nM, respectively.

In the case of `CCn1cc(-c2ccnc3[nH]c(CN(C)C)cc23)c(-c2ccc(NC(=O)Nc3ccccc3)cc2)n1`, the “Ratio EC50” value with A549 [1] came out at 10. This molecule registered an EC50 with A549 [2] of 4390 nM. Moreover, the IC50 on Aurora kinase B worked out at 58 nM; against Aurora kinase A, 1700 nM.

In turn, `CCNC(=O)Nc1ccc(-c2nn(CC)cc2-c2ccnc3[nH]c(-c4cccc(CN5CCCC5)c4)cc23)cc1` yielded an EC50 in the experiment on A549 [2] of 9 nM. Moreover, the IC50 was 1.4 nM at Aurora kinase B and 58 nM against Aurora kinase A.

With `CCn1cc(-c2ccnc3[nH]c(CNCCN(C)C)cc23)c(-c2ccc(NC(=O)Nc3ccccc3)cc2)n1`, the “Ratio EC50” value in the experiment on A549 [1] came out at 10. Besides, the values for the IC50 against Aurora kinase B and against Aurora kinase A were 276 nM and 5480 nM, respectively.

As to `CCn1cc(-c2ccnc3[nH]c(CNCCCN4CCN(C)CC4)cc23)c(-c2ccc(NC(=O)Nc3ccccc3)cc2)n1`, the “Ratio EC50” value in the experiment with A549 [1] is on record as 10. Besides, the EC50 with A549 [2] was above 20000 nM. Moreover, the IC50 against Aurora kinase B stood at 83 nM; against Aurora kinase A, 5110 nM.

Turning to `CCn1cc(-c2ccnc3[nH]c(C(=O)NCCN4CCN(C)CC4)cc23)c(-c2ccc(NC(=O)Nc3ccccc3)cc2)n1`, the “Ratio EC50” value in the experiment with A549 [1] stood at 10. Moreover, the midpoint of the response with A549 [2], the EC50, lay at 417 nM. For the same molecule, the IC50 against Aurora kinase B came out at 5 nM; against Aurora kinase A it was 203 nM.

With `CCn1cc(-c2ccnc3[nH]c(CNCCS(C)(=O)=O)cc23)c(-c2ccc(NC(=O)Nc3ccccc3)cc2)n1`, the “Ratio EC50” value with A549 [1] is listed as 10. Moreover, a half-maximal response with A549 [2] (EC50) required 11500 nM. In addition, the values for the IC50 against Aurora kinase B and at Aurora kinase A were 24 nM and 579 nM, respectively.

(Values after ChEMBL document CHEMBL1157791, “Discovery of GSK1070916, a potent and selective inhibitor of Aurora B/C kinase” (J Med Chem, 2010).)
